The record followed here is ChEMBL document CHEMBL1250494, “Synthesis of new 3-aryl-4,5-dihydropyrazole-1-carbothioamide derivatives. An investigation on their ability to inhibit monoamine oxidase” (Eur J Med Chem, 2010).

pIC50: −log10 of the molar value.

Data set [1] has as its target T1, Amine oxidase [flavin-containing] B (Homo sapiens, UniProt P27338).
T1 sequence (P27338 whole entry): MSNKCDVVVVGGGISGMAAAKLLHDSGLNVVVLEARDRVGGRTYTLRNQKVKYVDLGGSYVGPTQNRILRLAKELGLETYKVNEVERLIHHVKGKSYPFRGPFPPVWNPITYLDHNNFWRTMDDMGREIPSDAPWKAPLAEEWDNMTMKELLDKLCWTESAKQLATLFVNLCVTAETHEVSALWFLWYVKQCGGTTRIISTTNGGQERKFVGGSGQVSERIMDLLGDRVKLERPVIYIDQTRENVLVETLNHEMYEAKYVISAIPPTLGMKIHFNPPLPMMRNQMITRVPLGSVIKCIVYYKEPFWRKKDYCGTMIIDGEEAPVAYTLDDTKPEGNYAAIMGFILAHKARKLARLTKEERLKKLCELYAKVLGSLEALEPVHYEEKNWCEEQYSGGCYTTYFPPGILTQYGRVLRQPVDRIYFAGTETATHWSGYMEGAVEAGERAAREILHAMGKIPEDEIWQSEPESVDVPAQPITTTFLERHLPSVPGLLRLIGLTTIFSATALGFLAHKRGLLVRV
The data set is described as follows: Inhibition of human recombinant MAOB expressed in baculovirus infected BTI insect cells assessed as hydrogen peroxide production at 100 uM after 15 mins by Amplex red assay. Conditions: 0.25 h; for inhibition (INH): 100 µM; call rule not given here. Summed up:
(§1)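 Recombinant hMAO-A or hMAO-B, in an amount oxidizing 165 pmol p-tyramine/min in controls, preincubated with test drug 15 min at 37 °C in 0.05 M sodium phosphate pH 7.4, dark. Reaction started with 1 U/ml HRP, Amplex Red and 1 mM p-tyramine (final). Resorufin read at ex 545/em 590 nm over 15 min. Background subtracted; vehicle (DMSO) controls. Precipitation limited higher concentrations.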

Data set [2] concerns the target T2, Amine oxidase [flavin-containing] A (Homo sapiens, UniProt P21397).
T2 sequence (P21397 whole entry): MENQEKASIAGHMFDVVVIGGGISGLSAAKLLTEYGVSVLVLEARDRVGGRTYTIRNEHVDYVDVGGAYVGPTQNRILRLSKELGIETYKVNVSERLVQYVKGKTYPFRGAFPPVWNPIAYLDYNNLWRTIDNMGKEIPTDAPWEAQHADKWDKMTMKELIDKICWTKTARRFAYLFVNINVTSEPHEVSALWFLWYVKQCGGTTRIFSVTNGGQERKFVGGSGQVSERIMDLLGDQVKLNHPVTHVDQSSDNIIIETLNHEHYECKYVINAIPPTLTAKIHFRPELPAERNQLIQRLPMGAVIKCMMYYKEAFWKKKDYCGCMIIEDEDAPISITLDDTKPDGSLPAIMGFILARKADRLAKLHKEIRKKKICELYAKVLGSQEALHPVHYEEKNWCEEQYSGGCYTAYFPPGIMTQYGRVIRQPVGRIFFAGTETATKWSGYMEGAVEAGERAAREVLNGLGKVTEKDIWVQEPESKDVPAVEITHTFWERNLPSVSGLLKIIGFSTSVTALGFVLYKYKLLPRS
The data set is described as follows: Inhibition of human recombinant MAOA expressed in baculovirus infected BTI insect cells assessed as hydrogen peroxide production at 100 uM after 15 mins by Amplex red assay. Conditions: 0.25 h; for inhibition (INH): 100 µM. Summed up: as §1

The species entered for another data set is Homo sapiens. The data set is described as follows: Selectivity index, ratio of IC50 for human recombinant MAOA to IC50 for human recombinant MAOB. Summed up:
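IC50 values for hMAO-A and hMAO-B came from the Amplex Red/HRP assay, with 1 mM p-tyramine and readings at ex 545/em 590 nm at 37 °C. […] The selectivity index is IC50(MAO-A)/IC50(MAO-B). Where MAO-A was not inhibited, its IC50 was set at the highest concentration tested. Values are mean ± SEM.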

Data set [3] has as its target T1, Amine oxidase [flavin-containing] B. The data set is described as follows: biochemical. Format: cell-based.
Data set [4] shares this target. The data set is described as follows: Inhibition of human recombinant MAOB expressed in baculovirus infected BTI insect cells assessed as hydrogen peroxide production at 1 mM after 15 mins by Amplex red assay. Conditions: 0.25 h, 1000 µM. In outline:
as §1

As for `Cc1cccc(C2=NN(C(N)=S)CC2)c1`, the “inhibition (INH)” value in data set [1] and in data set [2] was “Not Active” throughout.
A word on the pIC50: it is the IC50 on a negative log10 scale, so that one unit is a factor of ten. Consider `CNC(=S)N1CC(C)C(c2ccc(OC)cc2)=N1` (stereo unspecified), for which, in data set [2], the “inhibition (INH)” value was “Not Active”. Moreover, the Selectivity Index in the data set listed under Homo sapiens was more than 2.02. Besides, the pIC50 in data set [3] was 4.31.
`COc1cccc(C2=NN(C(N)=S)CC2)c1`: the “inhibition (INH)” value in data set [1] and in data set [2] was “Not Active” in each case.
Usually inhibition stands for the share of the control response that was lost under treatment. In the case of `CNC(=S)N1CC(C)C(c2ccc(C)cc2)=N1` (stereo unspecified), the inhibition at 100 µM in data set [1] and in data set [2] was 40% in each case.
`NC(=S)N1CCC(c2ccc(Cl)cc2Cl)=N1`: the “inhibition (INH)” value in data set [1] and in data set [2] was “Not Active” each time.
Take `CNC(=S)N1CCC(c2ccc(OC)cc2)=N1`: the “inhibition (INH)” value in data set [2] is on record as “Not Active”. Further, the Selectivity Index in the data set filed under Homo sapiens was more than 7.3. The compound further gave a pIC50 in data set [3] of 4.86.
Regarding `CC1CN(C(N)=S)N=C1c1ccc(F)cc1` (stereo unspecified), the inhibition at 100 µM in data set [1] and in data set [2] was 40% in each case.
Regarding `CNC(=S)N1CC(C)C(c2ccccc2)=N1` (stereo unspecified), the inhibition at 100 µM in data set [1] is 40%. In data set [2], the “inhibition (INH)” value is recorded as “Not Active”.
For the compound `NC(=S)N1CCC(c2ccc(F)cc2)=N1`, the “inhibition (INH)” value in data set [1] and in data set [2] was “Not Active” each time.
Take `NC(=S)N1CCC(c2cccs2)=N1`: the “inhibition (INH)” value in data set [1] and in data set [2] was “Not Active” each time.
Turning to `CNC(=S)N1CCC(c2cccc(C)c2)=N1`, the “inhibition (INH)” value in data set [2] is on record as “Not Active”. Moreover, the Selectivity Index in the data set listed under Homo sapiens is more than 1.87. The pIC50 in data set [3] was 4.27.
With `CNC(=S)N1CC(C)C(c2ccc(F)cc2)=N1` (stereo unspecified), the inhibition at 100 µM in data set [1] was determined as 40%. The “inhibition (INH)” value in data set [2] is listed as “Not Active”.
In the case of `CNC(=S)N1CCC(c2cccs2)=N1`, the “inhibition (INH)” value in data set [1] and in data set [2] was “Not Active” each time.
Turning to `Cc1ccc(C2=NN(C(N)=S)CC2C)cc1` (stereo unspecified), the inhibition at 100 µM in data set [1] worked out at 40%. Besides, the “inhibition (INH)” value in data set [2] was “Not Active”.
As for `CNC(=S)N1CCC(c2cccc(OC)c2)=N1`, the “inhibition (INH)” value in data set [2] is recorded as “Not Active”. Further, the Selectivity Index in the data set filed under Homo sapiens is more than 1.4. The same compound showed a pIC50 in data set [3] of 4.15.
With `Cc1ccccc1C1=NN(C(N)=S)CC1`, the “inhibition (INH)” value in data set [1] and in data set [2] was “Not Active” each time.
As for `CNC(=S)N1CCC(c2ccc(F)cc2)=N1`, the “inhibition (INH)” value in data set [2] is on record as “Not Active”. For the same compound, the Selectivity Index in the data set filed under Homo sapiens was more than 1.96. This compound had a negative-log IC50 (pIC50) in data set [3] of 4.29.
As to `COc1ccc(C2=NN(C(N)=S)CC2C)cc1` (stereo unspecified), the inhibition at 100 µM in data set [2] is 40%. Further, the Selectivity Index in the data set filed under Homo sapiens was more than 1.18. In data set [3], this compound gave a pIC50 of 4.07.
Regarding `CC1CN(C(N)=S)N=C1c1ccccc1` (stereo unspecified), the inhibition at 100 µM in data set [1] is 40%. The “inhibition (INH)” value in data set [2] is reported as “Not Active”.
Take `CNC(=S)N1CCC(c2ccc(C)cc2)=N1`: the inhibition at 100 µM in data set [2] is 40%. The Selectivity Index in the data set filed under Homo sapiens is more than 5.96. The same compound gave a pIC50 in data set [3] of 4.78.
`COc1ccc(C2=NN(C(N)=S)CC2)cc1`: the “inhibition (INH)” value in data set [2] is recorded as “Not Active”. Also, in the data set filed under Homo sapiens, the Selectivity Index was more than 6.46. This compound also gave a pIC50 in data set [3] of 4.81.
On the same counts, the results for `Cc1ccc(C2=NN(C(N)=S)CC2)cc1` are “Not Active”, more than 5.51 and 4.74.
As to `CC1CN(C(N)=S)N=C1c1ccc(Cl)cc1` (stereo unspecified), the inhibition at 100 µM in data set [1] and in data set [2] was 40% each time.
For the compound `O=C(NCCN1CCOCC1)c1ccc(Cl)cc1` [MOCLOBEMIDE], the “inhibition (INH)” value in data set [4] is “Not Active”.
For `CNC(=S)N1CCC(c2ccccc2C)=N1`, the “inhibition (INH)” value in data set [1] and in data set [2] was “Not Active” in each case.
In the case of `CNC(=S)N1CC(C)C(c2ccc(Cl)cc2)=N1` (stereo unspecified), in data set [2], the “inhibition (INH)” value is given as “Not Active”. In addition, in the data set listed under Homo sapiens, the Selectivity Index was more than 2.87. The compound further gave a pIC50 in data set [3] of 4.46.
